Measured values reported in ChEMBL document CHEMBL3817726, “Chemically Diverse Group I p21-Activated Kinase (PAK) Inhibitors Impart Acute Cardiovascular Toxicity with a Narrow Therapeutic Window” (J Med Chem, 2016).
Blank lines part the entries; values can stand above or below the molecule they belong to.

Columns and labels:
[1] = Fraction unbound in mouse plasma at 100 mg/kg, ip; format: ADME, organism-based
[2] = molecular target: Serine/threonine-protein kinase PAK 1/PAK 2 (Homo sapiens, UniProt Q13177+Q13153); test: Inhibition of PAK1/2 in human EBC1 cells assessed as phosphorylation of MEK1 at serine 298 after 2 hrs by HTRF assay; format: cell-based
[3] = Cmax in mouse at 100 mg/kg, ip; format: ADME, organism-based; design: dose 100 mg/kg, route intraperitoneal; details: in vivo
[4] = molecular target: Serine/threonine-protein kinase PAK 2 (Homo sapiens, UniProt Q13177); test: (§1) Inhibition of human recombinant PAK2 assessed as phosphorylation of coumarin labeled FRET peptide substrate at Ser/Thr19 preincubated for 10 mins followed by ATP addition measured after 60 mins by Z'-LYTE assay
Mus musculus [5] = test: fCmax in mouse at 100 mg/kg, ip; format: ADME, organism-based; details: in vivo
Method in brief: (§2)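 Mouse tolerability studies at multiple doses, oral or intraperitoneal. Minimum unbound plasma concentration associated with adverse effects (total Cmax converted to unbound) compared with IC50 for inhibition of MEK1 S298 phosphorylation in cells.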

[6] = molecular target: Serine/threonine-protein kinase PAK 1 (Homo sapiens, UniProt Q13153); test: as §1, with “N-terminal 6-His-tagged PAK1 kinase domain (249 to 545 residues) expressed in Escherichia coli BL21(DE3)” for “PAK2”
[7] = Fraction unbound in mouse plasma at 25 to 50 mg/kg, po; format: ADME, organism-based
[8] = Ratio of fCmax associated with acute adverse effect in mouse at 25 to 50 mg/kg, po to IC50 for PAK1/2-mediated phosphorylation of MEK1 at serine 298 in human EBC1 cells
Method in brief: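 Mouse tolerability studies at multiple doses, given p.o. or i.p. Total plasma concentrations were converted to unbound levels. The minimum unbound Cmax linked to adverse effects was set against the cellular IC50 for inhibition of MEK1 S298 phosphorylation.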

[9] = Cmax associated with acute adverse effect in mouse at 25 to 50 mg/kg, po; format: ADME, organism-based; details: in vivo
Method in brief: (§3)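 Mouse tolerability studies tested multiple doses, given orally or intraperitoneally. Plasma drug concentrations were measured, including at a 15 min time point. The minimum concentration associated with adverse clinical signs or death was taken as the adverse Cmax and was converted to an unbound value.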

Mus musculus [10] = test: fCmax associated with acute adverse effect in mouse at 25 to 50 mg/kg, po; format: ADME, organism-based; details: in vivo; method in brief: as §2
[11] = Cmax associated with acute adverse effect in mouse at 50 mg/kg, ip; format: ADME, organism-based; design: dose 50 mg/kg, route intraperitoneal; details: in vivo; method in brief: as §3
[12] = Fraction unbound in mouse plasma at 25 mg/kg, ip; format: ADME, organism-based
[13] = Ratio of fCmax associated with acute adverse effect in mouse at 25 mg/kg, ip to IC50 for PAK1/2-mediated phosphorylation of MEK1 at serine 298 in human EBC1 cells
Mus musculus [14] = test: fCmax associated with acute adverse effect in mouse at 25 mg/kg, ip; format: ADME, organism-based; details: in vivo; method in brief: as §2
[15] = Cmax associated with acute adverse effect in mouse at 50 to 100 mg/kg, ip; format: ADME, organism-based; details: in vivo; method in brief: as §3
[16] = Fraction unbound in mouse plasma at 50 to 100 mg/kg, ip; format: ADME, organism-based
Mus musculus [17] = test: fCmax associated with acute adverse effect in mouse at 50 to 100 mg/kg, ip; format: ADME, organism-based; details: in vivo; method in brief: as §2
[18] = Ratio of fCmax associated with acute adverse effect in mouse at 50 to 100 mg/kg, ip to IC50 for PAK1/2-mediated phosphorylation of MEK1 at serine 298 in human EBC1 cells; method in brief: as §2

Chain of Serine/threonine-protein kinase PAK 1 (Q13153 whole entry, the tested form may be a part): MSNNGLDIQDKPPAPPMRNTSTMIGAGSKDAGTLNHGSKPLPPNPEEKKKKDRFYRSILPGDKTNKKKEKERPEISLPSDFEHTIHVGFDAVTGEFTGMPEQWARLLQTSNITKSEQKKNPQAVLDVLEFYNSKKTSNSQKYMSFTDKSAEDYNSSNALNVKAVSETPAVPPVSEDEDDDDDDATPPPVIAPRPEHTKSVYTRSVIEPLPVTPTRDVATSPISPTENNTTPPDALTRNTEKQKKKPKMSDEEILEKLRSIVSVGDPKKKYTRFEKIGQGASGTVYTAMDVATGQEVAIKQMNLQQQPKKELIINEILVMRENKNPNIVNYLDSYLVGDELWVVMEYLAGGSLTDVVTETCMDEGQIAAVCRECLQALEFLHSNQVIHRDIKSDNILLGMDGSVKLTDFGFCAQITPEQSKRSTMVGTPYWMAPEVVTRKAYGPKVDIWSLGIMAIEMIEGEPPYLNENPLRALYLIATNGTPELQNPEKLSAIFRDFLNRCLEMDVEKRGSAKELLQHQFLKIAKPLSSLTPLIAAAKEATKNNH
Chain of Serine/threonine-protein kinase PAK 2 (Q13177 whole entry): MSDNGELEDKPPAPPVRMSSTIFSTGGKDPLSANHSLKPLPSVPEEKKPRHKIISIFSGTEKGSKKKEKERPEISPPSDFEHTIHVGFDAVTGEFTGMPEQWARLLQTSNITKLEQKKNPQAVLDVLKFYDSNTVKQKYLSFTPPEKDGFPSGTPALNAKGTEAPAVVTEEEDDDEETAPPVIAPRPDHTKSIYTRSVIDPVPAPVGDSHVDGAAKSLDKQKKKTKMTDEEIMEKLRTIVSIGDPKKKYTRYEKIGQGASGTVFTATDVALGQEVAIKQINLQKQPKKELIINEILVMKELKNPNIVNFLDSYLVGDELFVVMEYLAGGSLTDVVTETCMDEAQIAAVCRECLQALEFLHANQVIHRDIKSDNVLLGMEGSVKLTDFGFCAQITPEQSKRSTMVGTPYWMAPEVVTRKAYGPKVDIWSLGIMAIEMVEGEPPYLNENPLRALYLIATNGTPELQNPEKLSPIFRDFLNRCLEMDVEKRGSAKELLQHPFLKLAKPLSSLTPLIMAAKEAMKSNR

- fraction unbound [1]: 0.143
- IC50 [2]: > 30000 nM
- Cmax [3]: 40 µM
- Ki [4]: 2300 nM
- fCmax (Mus musculus [5]): 5.7 µM
- Ki [6]: 943 nM
Structure (SMILES): CNc1ncc2cc(-c3ccc(-n4ccc(C)cc4=O)cc3Cl)c(=O)n(C[C@H]3CNCCO3)c2n1

- fraction unbound [7]: 0.059
- IC50 [2]: 800 nM
- Ki [4]: 39 nM
- Ki [6]: 22 nM
Structure (SMILES): CNc1ncc2cc(-c3ccc(-n4cncc(C)c4=O)cc3Cl)c(=O)n(CCOC)c2n1
- Ratio [8]: 1
- Cmax [9]: 14 µM
- fCmax (Mus musculus [10]): 0.85 µM

- fraction unbound [12]: 0.063
Structure (SMILES): N[C@H]1CC[C@H](CNc2nccc(Nc3cc(C(F)(F)F)ccn3)n2)CC1
- Cmax [11]: 26 µM
- Ratio [13]: 1
- fCmax (Mus musculus [14]): 1.6 µM

- IC50 [2]: 280 nM
- Ki [4]: 4.6 nM
- fraction unbound [16]: 0.076
- Ki [6]: 5.2 nM
Structure (SMILES): Cc1nccn(-c2ccc(-c3cc4cnc(NC5COC5)nc4n(CC4CCNCC4(F)F)c3=O)c(Cl)c2)c1=O (single isomer, unassigned)
- Cmax [15]: 12 µM
- fCmax (Mus musculus [17]): 0.89 µM
- Ratio [18]: 1
